Sampled rows, rich in hits. Any-hit rate of the full collection: about 0.95%.
Arbovirus anti – antivirals against arbovirus infection, primary screen, cell-based, full library, 10K replicate subset. 200,000 tested, 0.37% active. AID 1251, 2008. inhibition, % at 10 µM. arbovirus infection cell-based antiviral screen; in the data active means inhibition above about 30%
ABCG2 inh – ABCG2 efflux pump inhibitors, primary screen, multiplex with ABCB1, IgMXP3 cells, flow cytometry; JC-1 efflux; AID 1325, 2008; inhibition, % at 6.6 µM; 190,000 tested, 0.1% active;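 active means inhibition above 80%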
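Test system: IgMXP3 (ABCG2) plus far-red-tagged CCRF-Adr (ABCB1) cells / Amount: 3 million cells/mL in well / Reagent: JC-1 transporter substrate / Timing: 10 min compound exposure, 25 °C / Signal: flow cytometry, 530 nm JC-1 signal / Read-out: percent efflux inhibition, scaled nicardipine 100% to DMSO 0% / Benchmarks: nicardipine as high control, DMSO as low control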
NCF1 inh – p47phox/p22phox peptide binding inhibitors, primary screen, biochemical, uHTS, NADPH oxidase regulatory subunit; Neutrophil cytosol factor 1 (Homo sapiens), P14598; fluorescence polarization, 2 h; inhibition, % at 24.7 µM; 220,000 tested, 0.53% active; AID 1274, 2008;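 active means inhibition above about 30%, limit read from the data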
ABCB1 block – ABCB1 efflux pump inhibitors, primary screen, cell-based, multiplex, flow cytometry, ABCG2 counter-screen | inhibition, % at 6.6 µM | AID 1326, 2008 | 190,000 tested, 0.067% active | ATP-dependent translocase ABCB1 (Homo sapiens), P08183 | CCRF-Adr cells, JC-1 efflux; in the data active means inhibition above about 40%;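 further: higher value means more JC-1 retained so stronger ABCB1 efflux block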
Target sequence (P08183 whole entry, looked up): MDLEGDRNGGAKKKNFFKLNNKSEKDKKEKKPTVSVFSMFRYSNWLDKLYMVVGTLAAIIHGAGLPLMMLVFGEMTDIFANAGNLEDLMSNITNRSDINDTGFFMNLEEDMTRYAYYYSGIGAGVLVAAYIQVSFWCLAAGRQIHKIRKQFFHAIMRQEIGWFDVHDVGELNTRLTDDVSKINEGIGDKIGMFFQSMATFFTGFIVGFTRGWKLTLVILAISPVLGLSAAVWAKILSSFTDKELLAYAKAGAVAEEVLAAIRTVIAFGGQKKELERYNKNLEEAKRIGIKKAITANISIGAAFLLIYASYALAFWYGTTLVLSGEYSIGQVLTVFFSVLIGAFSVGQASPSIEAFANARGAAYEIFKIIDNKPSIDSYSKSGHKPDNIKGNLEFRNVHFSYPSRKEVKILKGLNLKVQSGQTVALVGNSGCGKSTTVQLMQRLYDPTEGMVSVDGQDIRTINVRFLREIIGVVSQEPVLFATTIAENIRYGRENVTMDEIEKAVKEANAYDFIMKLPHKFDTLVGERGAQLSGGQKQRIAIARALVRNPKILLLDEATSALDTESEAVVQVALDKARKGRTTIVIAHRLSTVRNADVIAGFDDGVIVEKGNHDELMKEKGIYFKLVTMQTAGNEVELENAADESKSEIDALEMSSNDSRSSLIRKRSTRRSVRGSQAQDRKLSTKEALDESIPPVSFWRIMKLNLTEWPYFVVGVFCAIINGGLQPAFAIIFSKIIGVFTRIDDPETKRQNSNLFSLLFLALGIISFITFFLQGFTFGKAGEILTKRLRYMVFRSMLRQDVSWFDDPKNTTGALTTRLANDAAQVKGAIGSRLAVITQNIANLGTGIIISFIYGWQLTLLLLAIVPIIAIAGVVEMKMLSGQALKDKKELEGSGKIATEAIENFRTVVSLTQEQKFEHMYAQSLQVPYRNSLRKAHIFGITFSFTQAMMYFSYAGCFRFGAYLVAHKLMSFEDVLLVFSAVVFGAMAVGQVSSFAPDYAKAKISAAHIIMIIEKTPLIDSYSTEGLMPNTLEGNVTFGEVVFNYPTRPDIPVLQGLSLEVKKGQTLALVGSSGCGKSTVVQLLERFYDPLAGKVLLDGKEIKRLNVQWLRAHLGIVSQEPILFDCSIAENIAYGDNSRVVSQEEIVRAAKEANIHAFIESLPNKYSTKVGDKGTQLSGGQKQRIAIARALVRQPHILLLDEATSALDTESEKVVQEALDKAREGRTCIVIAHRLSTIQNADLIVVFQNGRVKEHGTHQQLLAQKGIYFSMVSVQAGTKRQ
HSV replic up – enhancers of HSV replication in host cells, fold increase, host cell viability; HSV replication augmentation in cells; AID 1956, 2009; maximum fold increase; 220,000 tested, 0.005% active; in the data active means maximum fold increase above about 1.5; inconclusive means no clear call, values can overlap the other calls; tested in PC3 cells
Furin inh – human furin inhibitors, primary screen, biochemical, fluorescence intensity. P09958. purified furin, fluorogenic substrate cleavage. inhibition, % at 20 µM or 30 µM. 220,000 tested, 0.061% active. AID 463115, 2010; in the data active means inhibition above about 25%
Each line names hits and unclear results; the compound was inactive in the other large screens; ! = repeats disagree.

Cc1ccc(NC2=C/C(=N\S(=O)(=O)c3cccs3)c3ccccc3C2=O)c(C)c1	HSV replic up inconclusive
Cc1onc(-c2ccc(Cl)cc2Cl)c1-c1csc(N/N=C/c2ccccc2)n1	none (no result: Arbovirus anti, ABCG2 inh, ABCB1 block)
O=C(CSc1nc(-c2ccc(F)cc2)nc2ccc(F)cc12)Nc1cccc(C(=O)O)c1	none
CCn1c(SCC(=O)c2ccc(O)c(O)c2)nnc1-c1ccccc1OC	NCF1 inh 70
N#CC1=C(SCC(=O)Nc2ccccc2)NC(=O)CC1c1ccc(O)cc1 (stereo not drawn)	Arbovirus anti 42.2
CC1=C(C#N)c2nc(N)c(C#N)c(C)c2/C1=C\c1ccc(-c2ccccc2C(=O)O)o1	NCF1 inh 37.1
COc1cccc(N2C(=O)C3ON(c4ccccc4)C(c4cccs4)C3C2=O)c1 (stereo not drawn)	none
CCNC(=S)N/N=C1\C(=O)c2cccc3cccc1c23	none
CCOC(=O)c1ccc(NC(=O)CC2S/C(=N/N=C/c3c[nH]c4ccccc34)NC2=O)cc1 (stereo not drawn)	Arbovirus anti 31.1
N=C1C(c2nc(-c3ccc(Cl)cc3)cs2)=C(O)CN1NC(=O)c1ccc(O)cc1	none (no result: Arbovirus anti, ABCG2 inh, ABCB1 block)
Cc1ccc2nc(-c3ccccc3Cl)cc(C(=O)Nc3cc(C)on3)c2c1	Arbovirus anti 34
COc1cccc(C(=O)Nc2nc(-c3ccncc3)cs2)c1	none
CCN1CCN(CCNC(=O)c2ccc(/C=C3/Sc4ccccc4N(Cc4ccccc4C)C3=O)cc2)CC1	NCF1 inh 104
N#Cc1c(C(F)(F)F)cc(-c2ccc(Cl)cc2)[nH]c1=O	Arbovirus anti 42.5
CCN(CC)c1ccc(NC(=O)Cn2c(C(C)NC(=O)c3ccccc3)nc3ccccc32)cc1 (stereo not drawn)	NCF1 inh 39
O=C(O)c1cc(N/N=C/c2ccc(OCc3ccccc3)cc2)ccc1Cl	Arbovirus anti 39
Cc1ccc(-c2csc(NC(=O)CSc3nc4ccccc4c(=O)n3CCCN(C)C)n2)cc1	NCF1 inh 37
CSc1cccc(NC(=O)CCc2ccccc2)c1	none
C=C(C)CNC(=O)CCc1nnc(Cc2cccc(C(F)(F)F)c2)o1	none
CCC12CSc3nc(Cl)ccc3N1C(=O)C(=O)N2C (stereo not drawn)	none (no result: Arbovirus anti, ABCG2 inh, ABCB1 block)
COc1cc2c(-c3ccc(O)cc3)nc3c(c(C)nn3-c3ccccc3)c2cc1OC	NCF1 inh 34
OC(c1ccccc1)C1CN(Cc2ccccc2)CCC1(O)c1ccccc1 (stereo not drawn)	Arbovirus anti 32.6
CCOC(=O)c1sc(N)c(C(N)=O)c1C	NCF1 inh 30.1
COC(=O)c1c(SCc2cccc3ccccc23)nc(=O)[nH]c1C	none (no result: Arbovirus anti, ABCG2 inh, ABCB1 block)
CCN1CCN(CCCNC(=O)c2ccc(/C=C3/Sc4ccccc4N(Cc4ccccc4F)C3=O)cc2)CC1	NCF1 inh 90
Cc1ccccc1NC(=O)CCC(=O)OCC(=O)c1cccc([N+](=O)[O-])c1	NCF1 inh 32.4
CCc1ccc(C(=O)/C=C/NCc2ccc(F)cc2)cc1	HSV replic up 1.5
CCCCC(CC)C(=O)NCc1ccc(F)cc1 (stereo not drawn)	none
CSC1=NSC2=NC(=O)/C(=C/c3coc4ccccc4c3=O)C(=N)N12	ABCG2 inh active, HSV replic up inconclusive
N#C/C(=C\c1ccc(N2CCOCC2)o1)C(=O)Nc1ccc(O)cc1	HSV replic up inconclusive
O=C(CSc1nc(-c2ccc(F)cc2)nc2c1Cc1ccccc1O2)Nc1ccc(C(=O)O)cc1	Arbovirus anti 32
Cc1ccc2nc(NC(=O)C3CCCN(S(=O)(=O)c4cnc[nH]4)C3)sc2c1 (stereo not drawn)	Arbovirus anti 59
COc1cccc(C(=O)Nc2nc(-c3ccc4c(c3)OCO4)cs2)c1	Arbovirus anti 42
O=C(Cn1ncc2c3ccccc3n(Cc3ccccc3)c2c1=O)NCc1ccco1	none (no result: Arbovirus anti, ABCG2 inh, ABCB1 block)
COC(=O)C1=C(C)NC(C)=C(C(=O)OC)C1c1ccc(-c2cc(Cl)ccc2Cl)o1	none
COc1ccc(NS(=O)(=O)c2cc(NC(=O)c3cccnc3Cl)ccc2N2CCCC2)cc1	NCF1 inh active (no result: Arbovirus anti, ABCG2 inh, ABCB1 block)
CC(=O)N1CCc2cc(C(=O)CN3CCCCC3)ccc21	none (no result: HSV replic up)
N#CC1(C#N)COC23CCCCC2C1(C#N)C(=N)O3 (stereo not drawn)	NCF1 inh 141.0
O=C(CCc1nnc(-c2ccc3c(c2)OCO3)o1)NC(c1cccnc1)C(F)(F)F (stereo not drawn)	none
N#C/C(=C\Nc1ccccc1SC(F)(F)F)c1nc(-c2ccc(Cl)cc2)cs1	none
COc1ccc2nc(N=Nc3c(O)ccc4ccccc34)sc2c1	NCF1 inh 34
COC(=O)c1c(SCc2ccc(C#N)cc2)nc(=O)[nH]c1C	Arbovirus anti 77.8
Cc1c(O)c2c3c(cccc3c1O)C(=O)N(c1ccccc1)C2=O	Arbovirus anti 35, HSV replic up inconclusive
Cc1ccccc1NC(=O)c1sc(Cl)nc1-c1ccccc1	NCF1 inh 67.6
Brc1ccccc1-c1nnc(SCc2nc3ccccc3s2)o1	Arbovirus anti 34
Nc1ccc(N2CCCCC2)c(Cl)c1	none
CCOC(=O)N1CCN(CC(=O)c2ccc3c(c2)CCN3C(C)=O)CC1	NCF1 inh 49
CC(C(=O)c1ccccc1)n1c(N2CCOCC2)nc2c1c(=O)n(C)c(=O)n2C (stereo not drawn)	NCF1 inh 55
CCOC(=O)c1c(N)sc(C(N)=O)c1C	none
COc1ccccc1/C=C/C=C1N=C(/C=C/c2ccc(Cl)cc2)OC/1=O	Arbovirus anti 35
COc1ccc(C(=O)NN/C(C)=C/C(=O)C(F)(F)C(F)(F)C(F)(F)F)cc1	Arbovirus anti 85
CCOC(=O)c1c(CC(C)C)csc1NC(=O)c1ccccc1C(=O)O	none (no result: Arbovirus anti, ABCG2 inh, ABCB1 block)
N=C1/C(=C\c2coc3ccccc3c2=O)C(=O)N=C2SC=CN12	HSV replic up inconclusive (no result: Arbovirus anti, ABCG2 inh, ABCB1 block)
COC(=O)C1CCCN1C(=O)COc1ccc(Cl)cc1Br (stereo not drawn)	none
COc1ccc(NC(=O)Cn2nnc(-c3ccccc3F)n2)cc1	NCF1 inh 54.0
O=C(Nc1nc(-c2ccc3c(c2)OCO3)cs1)C1COc2ccccc2O1 (stereo not drawn)	Arbovirus anti 52
CCCC(NC(=O)CCl)c1ccccc1 (stereo not drawn)	none
COc1ccc(CN(C(=O)c2oc3ccccc3c2C)C2CCS(=O)(=O)C2)cc1OC (stereo not drawn)	Arbovirus anti 87
CCOC(=O)Cn1c(=O)oc2cc(S(=O)(=O)NCCc3ccc(OCC)c(OCC)c3)ccc21	NCF1 inh 102.9
Cc1cc(NC(=O)CN2CC(C)OC(C)C2)n(-c2nc3ccccc3s2)n1 (stereo not drawn)	none
COc1ccc(-c2nnc(-c3cc(OC)c(OC)c(OC)c3)o2)cc1OC	Arbovirus anti 38.1
COc1ccc(OC)c(C2C(C(=O)c3ccccc3)=C(C)Nc3nc4ccccc4n32)c1 (stereo not drawn)	none (no result: HSV replic up)
O=C1C=C(c2ccc(Cl)cc2)OC2(CCCC2)O1	Furin inh 28.8
CS(=O)(=O)N1CCN(c2ccc(NC(=O)c3cccnc3Cl)cc2)CC1	none
O=C1C=C(c2ccccc2)OC2(CCCC2)O1	none
NNC(=O)c1csc(-c2cccc(C(F)(F)F)c2)n1	none
CC1=C(C(=O)OCCNC(=O)c2ccccc2O)C(c2ccccc2[N+](=O)[O-])C(C(=O)OCC2CCCO2)=C(C)N1 (stereo not drawn)	none
Cc1cc(C)cc(C(=O)Nc2ccc(NC(=O)Cc3ccccc3)cc2)c1	none
